Source: PMC2761948 (Journal of medicinal chemistry, 2009)

Columns and labels:
[1] = system: focal adhesion kinase (FAK); experiment: FAK immunostaining and Western blotting; assay type: cell-based, mouse; conditions: 1 h; for FAK degradation (Western blotting): 4T1 cells
Method in brief: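 4T1 cells treated for 1 h with test compound or DMSO. For focal adhesion sites, cells were fixed and immunostained with anti-FAK antibody (2.5 μM test compound, 5 μM comparator). For FAK stability, each agent was given at 5 μM and cell lysates were immunoblotted with anti-FAK monoclonal antibody.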

4T1 cells [2] = experiment: Migration assay; assay type: cell-based, mouse
Method in brief: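 Trypsinised 4T1 cells (5 × 10^4) in 0.2% FBS RPMI with test compound were placed in Transwell inserts (12-μm pore polycarbonate) for 30 min at 37 °C. Inserts then moved to wells with 10% FBS RPMI for 24 h. Migrated and non-migrated cells were crystal violet-stained and methanol-solubilised separately; A570 read. Background-corrected % migration normalised to vehicle; mean ± SD, n = 3.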

4T1 cells [3] = experiment: F-actin immunostaining; assay type: cell-based, mouse; conditions: 4-h exposure
Method in brief: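 Cells grown overnight on coverslips, then exposed to test compound for 4 h in 2% FBS RPMI 1640. They were fixed in 3.7% formaldehyde, permeabilised 1 h (PBS, 0.1% Triton X-100, 0.1% BSA) and stained 30 min with Alexa Fluor 488 phallotoxin, with DAPI counterstain. Confocal imaging (488/543 nm excitation); fluorescence intensity expressed as % of untreated control.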

[4] = system: MCF-7 breast cancer cells; experiment: Adhesion assay, MCF-7 cells to Matrigel-coated surface; assay type: cell-based, human; conditions: at 100 μM
Method in brief: (§1)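 Wells coated with 12% (v/v) Matrigel for 1 h at 37 °C, washed with 0.1% BSA-RPMI, then blocked with 0.5% BSA-RPMI for 60 min. Cells were pretreated with test compound for 60 min at 37 °C, seeded at 2 × 10^4 per well, and left to adhere for 30 min. Adherent cells were fixed in formalin, stained with crystal violet and solubilised in 2% SDS; A570 read. Mean ± SD, n = 3.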

[5] = system: 4T1 metastatic breast cancer cells; experiment: Adhesion assay, 4T1 cells to Matrigel-coated surface; assay type: cell-based, mouse; conditions: read-out: IC50, inhibition of 4T1 cell adhesion
[6] = system: SKBR3 breast cancer cells; experiment: Adhesion assay, SKBR3 cells to Matrigel-coated surface; assay type: cell-based, human; conditions: at 100 μM
Method in brief: as §1

Cc1c(C)c2c(c(C)c1OC(=O)CCC(=O)O)CC[C@](C)(CCCC(C)CCCC(C)C)O2 (stereo partly shown) [Compound 2]
FAK degradation (Western blotting) ([1]; 5 μM): less evident or not appreciable | inhibition of serum-induced 4T1 cell migration (4T1 cells [2]; at 5 μM): little effect

Cc1c(C)c2c(c(C)c1OC(=O)CCC(=O)O)CC[C@](C)(/C=C/CC(C)CCCC(C)C)O2 (stereo partly shown) [Compound 4, Succinic acid mono-[2-(4,8-dimethyl-non-1-enyl)-2,5,7,8-tetramethyl-chroman-6-yl] ester]
inhibition of serum-induced 4T1 cell migration (4T1 cells [2]; at 5 μM): effective in inhibiting cell migration

Cc1c(C)c2c(c(C)c1OCC(=O)O)CC[C@](C)(/C=C/CC(C)CCCC(C)C)O2 (stereo partly shown) [Compound 5, [2-(4,8-Dimethyl-non-1-enyl)-2,5,7,8-tetramethyl-chroman-6-yloxy]-acetic acid]
effect on focal adhesion sites (anti-FAK immunostaining) ([1]; 2.5 μM): loss of focal adhesion sites | FAK degradation (Western blotting) ([1]; 5 μM): induced FAK degradation | effect on actin stress fiber and lamellipodia formation (4T1 cells [3]; 5 μM): rapid dissolution of stress fiber and impairment of lamellipodia formation | inhibition of serum-induced 4T1 cell migration (4T1 cells [2]; at 5 μM): effective in inhibiting cell migration

Cc1c(C)c2c(c(C)c1OCC(=O)O)CC[C@](C)(CCCC(C)CCCC(C)C)O2 (stereo partly shown) [Compound 6, [2-(4,8-Dimethyl-nonyl)-2,5,7,8-tetramethyl-chroman-6-yloxy]-acetic acid]
effect on actin stress fiber and lamellipodia formation (4T1 cells [3]; 10 μM): rapid dissolution of stress fiber and impairment of lamellipodia formation | inhibition of serum-induced 4T1 cell migration (4T1 cells [2]; at 5 μM): effective in inhibiting cell migration

α-tocopheryl succinate [Compound 1, reference compound]
suppression of MCF-7 cell adhesion [4]: ineffective | IC50 [5]: 10 µM | FAK degradation (Western blotting) ([1]; 5 μM): less evident or not appreciable | effect on focal adhesion sites (anti-FAK immunostaining) ([1]; 5 μM, negative control): typical punctate pattern | suppression of SKBR3 cell adhesion [6]: ineffective | effect on actin stress fiber (4T1 cells [3]; 50 μM): remained largely intact | inhibition of serum-induced 4T1 cell migration (4T1 cells [2]; at 50 μM): little effect
